From ChEMBL document CHEMBL4145619, “Computer-Assisted Discovery of Retinoid X Receptor Modulating Natural Products and Isofunctional Mimetics” (J Med Chem, 2018)
The source made the active and inactive calls. The rule behind the calls is not given here.

Columns and labels:
Format in all cases: cell-based
[1] = biological target: T1, Retinoic acid receptor beta (Homo sapiens) (UniProt P10826); assay: Transactivation of human Gal4-fused RARbeta LBD expressed in HEK293T cells at 30 uM after 12 to 14 hrs by dual-glo luciferase assay
T1 sequence (whole entry): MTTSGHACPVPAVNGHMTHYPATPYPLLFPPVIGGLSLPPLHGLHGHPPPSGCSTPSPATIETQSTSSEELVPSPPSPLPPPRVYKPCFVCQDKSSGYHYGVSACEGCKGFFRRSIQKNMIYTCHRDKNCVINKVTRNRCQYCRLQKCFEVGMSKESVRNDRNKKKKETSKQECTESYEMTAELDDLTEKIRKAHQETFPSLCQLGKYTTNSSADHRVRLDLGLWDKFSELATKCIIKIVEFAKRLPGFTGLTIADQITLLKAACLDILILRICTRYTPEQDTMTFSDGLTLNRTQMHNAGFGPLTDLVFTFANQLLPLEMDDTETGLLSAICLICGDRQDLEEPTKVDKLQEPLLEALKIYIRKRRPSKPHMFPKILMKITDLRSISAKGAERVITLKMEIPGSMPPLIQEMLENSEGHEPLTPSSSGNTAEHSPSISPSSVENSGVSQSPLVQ
In short: (§1)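 Single-concentration selectivity profiling in Gal4-hybrid reporter gene assays in HEK293T cells. Each nuclear receptor construct (RAR, PPAR, LXR, FXR, CAR, VDR, PXR, RXR) was tested at 30 μM.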

[2] = biological target: T2, Retinoic acid receptor RXR-beta (Homo sapiens) (UniProt P28702); assay: Transactivation of human Gal4-fused RXRbeta LBD expressed in HEK293T cells at 30 uM after 12 to 14 hrs by dual-glo luciferase assay; in short: as §1
T2 sequence (whole entry): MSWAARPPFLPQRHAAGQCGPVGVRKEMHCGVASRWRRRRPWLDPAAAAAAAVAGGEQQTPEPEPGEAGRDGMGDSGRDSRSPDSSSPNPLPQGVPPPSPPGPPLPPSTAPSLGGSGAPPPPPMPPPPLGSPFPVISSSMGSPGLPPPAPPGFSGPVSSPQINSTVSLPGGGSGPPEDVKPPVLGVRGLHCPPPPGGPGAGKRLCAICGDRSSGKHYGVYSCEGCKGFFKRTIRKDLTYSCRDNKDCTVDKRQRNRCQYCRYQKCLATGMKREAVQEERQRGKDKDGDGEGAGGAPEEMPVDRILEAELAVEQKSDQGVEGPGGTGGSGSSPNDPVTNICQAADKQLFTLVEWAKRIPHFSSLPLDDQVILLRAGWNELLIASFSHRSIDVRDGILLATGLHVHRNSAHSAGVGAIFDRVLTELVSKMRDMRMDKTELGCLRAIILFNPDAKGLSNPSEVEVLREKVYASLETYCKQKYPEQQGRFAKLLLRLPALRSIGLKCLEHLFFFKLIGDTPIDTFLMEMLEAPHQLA

[3] = biological target: T3, Retinoic acid receptor alpha (Homo sapiens) (UniProt P10276); assay: Transactivation of human Gal4-fused RARalpha LBD expressed in HEK293T cells at 30 uM after 12 to 14 hrs by dual-glo luciferase assay; in short: as §1
T3 sequence (whole entry): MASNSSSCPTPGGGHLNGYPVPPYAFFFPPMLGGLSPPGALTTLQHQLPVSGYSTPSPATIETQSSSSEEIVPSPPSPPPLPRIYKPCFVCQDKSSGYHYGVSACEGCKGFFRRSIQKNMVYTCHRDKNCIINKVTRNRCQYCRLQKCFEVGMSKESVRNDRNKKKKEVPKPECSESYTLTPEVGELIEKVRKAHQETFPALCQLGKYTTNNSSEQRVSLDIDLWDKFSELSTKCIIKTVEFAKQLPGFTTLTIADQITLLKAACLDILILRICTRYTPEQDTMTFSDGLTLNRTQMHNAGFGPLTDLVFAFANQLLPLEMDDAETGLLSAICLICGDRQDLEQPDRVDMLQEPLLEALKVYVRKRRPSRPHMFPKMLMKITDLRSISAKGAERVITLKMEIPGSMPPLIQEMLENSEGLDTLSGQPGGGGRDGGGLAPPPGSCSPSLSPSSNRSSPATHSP

[4] = biological target: T2, Retinoic acid receptor RXR-beta (Homo sapiens); assay: Transactivation of human Gal4-fused RXRbeta LBD expressed in HEK293T cells after 12 to 14 hrs by dual-glo luciferase assay relative to bexarotene
[5] = biological target: T4, Peroxisome proliferator-activated receptor delta (Homo sapiens) (UniProt Q03181); assay: Transactivation of human Gal4-fused PPARdelta LBD expressed in HEK293T cells at 30 uM after 12 to 14 hrs by dual-glo luciferase assay; in short: as §1
T4 sequence (whole entry): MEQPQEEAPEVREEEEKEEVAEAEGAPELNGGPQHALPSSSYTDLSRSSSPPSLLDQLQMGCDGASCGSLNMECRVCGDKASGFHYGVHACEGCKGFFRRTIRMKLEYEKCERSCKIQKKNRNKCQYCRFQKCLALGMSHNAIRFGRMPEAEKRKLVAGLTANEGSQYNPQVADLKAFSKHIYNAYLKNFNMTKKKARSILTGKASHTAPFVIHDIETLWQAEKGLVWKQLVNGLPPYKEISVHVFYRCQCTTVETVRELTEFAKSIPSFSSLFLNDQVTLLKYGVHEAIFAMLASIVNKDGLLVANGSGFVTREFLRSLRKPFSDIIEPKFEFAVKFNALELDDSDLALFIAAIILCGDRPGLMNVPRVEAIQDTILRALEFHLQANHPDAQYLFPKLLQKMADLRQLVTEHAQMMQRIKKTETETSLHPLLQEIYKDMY

[6] = biological target: T5, Oxysterols receptor LXR-beta (Homo sapiens) (UniProt P55055); assay: Transactivation of human Gal4-fused LXRbeta LBD expressed in HEK293T cells at 30 uM after 12 to 14 hrs by dual-glo luciferase assay; in short: as §1
T5 sequence (whole entry): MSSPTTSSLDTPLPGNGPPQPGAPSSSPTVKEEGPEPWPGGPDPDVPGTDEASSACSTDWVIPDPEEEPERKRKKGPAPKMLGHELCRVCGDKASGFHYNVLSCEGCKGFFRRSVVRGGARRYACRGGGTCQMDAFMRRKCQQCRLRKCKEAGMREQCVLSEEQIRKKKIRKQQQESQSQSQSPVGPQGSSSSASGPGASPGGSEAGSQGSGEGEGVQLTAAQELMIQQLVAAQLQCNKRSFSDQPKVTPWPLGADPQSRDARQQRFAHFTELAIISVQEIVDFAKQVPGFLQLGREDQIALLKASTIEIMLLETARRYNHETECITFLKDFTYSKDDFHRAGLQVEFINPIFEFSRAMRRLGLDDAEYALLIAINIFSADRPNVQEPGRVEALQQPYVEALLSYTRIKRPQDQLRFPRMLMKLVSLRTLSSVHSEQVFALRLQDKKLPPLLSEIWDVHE

- Activity [1]: inactive
- Activity [2]: Active
- Activity [3]: inactive
- fold change (FC) [4]: 69
- Activity [5]: inactive
- Activity [6]: inactive
Structure (SMILES): CC1=C2[C@H](/C=C(\C)C(=O)O)CC[C@@H](C)[C@H]2CC1 [VALERENIC ACID]
